Data from ChEMBL document CHEMBL1131113, “Design and synthesis of [2-(8,9-dioxo-2,6-diazabicyclo[5.2.0]non-1(7)-en-2-yl)-ethyl]phosphonic acid (EAA-090), a potent N-methyl-D-aspartate antagonist, via the use of 3-cyclobutene-1,2-dione as an achiral alpha-amino acid bioisostere” (J Med Chem, 1998).

Tests used:
Mus musculus = experiment: Effective dose against NMDA-induced lethality in mice on ip administration; assay type: functional
Glutamate NMDA receptor [1] = experiment: Tested in vitro for antagonistic activity at N-methyl-D-aspartate glutamate receptor by measuring displacement of [3H]TCP from crude synaptic membrane preparations obtained from rat brain; assay type: functional
In short: (§1)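 Same membranes incubated in triplicate 60 min at 25 °C with 2.5 nM [3H]TCP, 3 μM L-glutamate, 1 μM glycine, test drug. Nonspecific binding defined with 100 μM MK-801. Vacuum filtration on 0.1% PEI-pretreated filters, ice-cold buffer rinses, scintillation counting. IC50 with 95% confidence limits by nonlinear logistic regression over 5–10 concentrations.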

Glutamate NMDA receptor [2] = experiment: Displacement of [3H]CPP from rat brain synaptic membrane N-methyl-D-aspartate glutamate receptor
In short: (§2)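 Crude synaptic membranes, thawed, washed once in Tris-HCl, resuspended at 0.3–0.5 mg protein/mL (Lowry). Affinity from displacement of [3H]CPP binding per Murphy's method.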

Rattus norvegicus = species: Rattus norvegicus; experiment: Effect on infarct volume in the rat was determined by rat permanent focal ischemia model; assay type: functional
In short: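 Male Fisher-344 rats (290–310 g) under 2–4% isoflurane. Right common carotid occluded and distal MCA electrocoagulated transcranially, body temperature 37 ± 1 °C. Single iv bolus via tail vein (1 mL/kg, 10 mg/kg in 0.9% NaCl) 5 min post-occlusion. At 24 h, cresyl violet-stained 20 μm frozen sections at 400-μm intervals; infarct volume by image analysis; mean ± SE.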

[3] = target: T1, Glutamate NMDA receptor (Rattus norvegicus) (UniProt P35439+Q00959+Q00960+Q00961+Q62645+Q8VHN2+Q9R1M7); experiment: Tested in vitro at 100 uM for antagonistic activity at N-methyl-D-aspartate glutamate receptor by measuring displacement of [3H]TCP from crude synaptic membrane preparations obtained from rat brain; assay type: functional; in short: as §1
[4] = target: T1, Glutamate NMDA receptor (Rattus norvegicus); experiment: Tested in vitro at 10000 nM for binding affinity at N-methyl-D-aspartate glutamate receptor by measuring displacement of [3H]CPP from crude synaptic membrane preparations obtained from rat brain; in short: as §2

With `Nc1c(NCCP(=O)(O)O)c(=O)c1=O` the ED50 (Mus musculus) was 29 mg/kg.
In the case of `O=c1c2c(c1=O)N(CCP(=O)(O)O)CCCN2` [PERZINFOTEL], the ED50 (Mus musculus) is reported as 2.1 mg/kg, the IC50 (Glutamate NMDA receptor [1]) is reported as 7.6 µM and the IC50 (Glutamate NMDA receptor [2]) is reported as 0.03 µM. It also gave an Infarct volume (Rattus norvegicus) of 43.2 mm**3.
With `O=C(O)[C@@H]1C[C@H](CP(=O)(O)O)CCN1` (single isomer, unassigned) [SELFOTEL] the ED50 (Mus musculus) was 1.5 mg/kg and the IC50 (Glutamate NMDA receptor [1]) was 22 µM.
`O=C1C2=NCCCN(CCCP(=O)(O)O)C2=C1O` was tested, and the ED50 (Mus musculus) was > 10 mg/kg, the IC50 (Glutamate NMDA receptor [1]) was > 100 µM and the IC50 (Glutamate NMDA receptor [2]) was > 1 µM.
For `O=C([O-])CCN1CCCN=C2C(=O)C(O)=C21.[Na+]`, the ED50 (Mus musculus) was > 20 mg/kg, the inhibition [3] was 53% and the IC50 (Glutamate NMDA receptor [2]) was 0.34 µM.
With `O=C1C2=NCC(O)CN(CCP(=O)(O)O)C2=C1O` (configuration not stated) the ED50 (Mus musculus) was 1.8 mg/kg, the IC50 (Glutamate NMDA receptor [1]) was 10 µM and the IC50 (Glutamate NMDA receptor [2]) was 0.019 µM.
For `O=C1C2=NCCN(CCP(=O)(O)O)C2=C1O`, the ED50 (Mus musculus) was 6.1 mg/kg, the IC50 (Glutamate NMDA receptor [1]) was 29 µM and the IC50 (Glutamate NMDA receptor [2]) was 0.092 µM.
With `O=C1C2=NCCCN(C/C=C/P(=O)(O)O)C2=C1O` the ED50 (Mus musculus) was > 5 mg/kg, the IC50 (Glutamate NMDA receptor [1]) was > 100 µM and the IC50 (Glutamate NMDA receptor [2]) was > 10 µM.
For `O=C([O-])CN1CCCN=C2C(=O)C(O)=C21.[Na+]`, the ED50 (Mus musculus) was > 20 mg/kg, the inhibition [3] was 64% and the IC50 (Glutamate NMDA receptor [2]) was 0.55 µM.
For `O=C1C2=NCCCN(CCc3nnn[nH]3)C2=C1O`, the ED50 (Mus musculus) was > 5 mg/kg, the inhibition [4] was 41% and the IC50 (Glutamate NMDA receptor [1]) was > 100 µM.
In the case of `CC1(C)CN=C2C(=O)C(O)=C2N(CCP(=O)(O)O)C1`, the ED50 (Mus musculus) is reported as 22 mg/kg, the inhibition [3] is reported as 59% and the IC50 (Glutamate NMDA receptor [2]) is reported as 0.28 µM.
With `O=C1C2=NCCCN(Cc3nn[nH]n3)C2=C1O` the ED50 (Mus musculus) was > 10 mg/kg, the IC50 (Glutamate NMDA receptor [1]) was 18 µM and the IC50 (Glutamate NMDA receptor [2]) was 0.038 µM.
For `O=C1C(O)=C2/C1=N\CCCCN2CCP(=O)(O)O`, the ED50 (Mus musculus) was > 3 mg/kg, the IC50 (Glutamate NMDA receptor [1]) was 36 µM and the IC50 (Glutamate NMDA receptor [2]) was 0.049 µM.
